Test results reported in ChEMBL document CHEMBL1145835, “Novel potent 5-HT(1F) receptor agonists: structure-activity studies of a series of substituted N-[3-(1-methyl-4-piperidinyl)-1H-pyrrolo[3,2-b]pyridin-5-yl]amides” (J Med Chem, 2003).

How the values were obtained:
[1] = target: T1, 5-hydroxytryptamine receptor 1F (Homo sapiens, UniProt P30939); assay: In vitro binding affinity was determined by radioligand binding assay using cell line expressing human 5-hydroxytryptamine 1F receptor
T1 sequence (P30939 whole entry): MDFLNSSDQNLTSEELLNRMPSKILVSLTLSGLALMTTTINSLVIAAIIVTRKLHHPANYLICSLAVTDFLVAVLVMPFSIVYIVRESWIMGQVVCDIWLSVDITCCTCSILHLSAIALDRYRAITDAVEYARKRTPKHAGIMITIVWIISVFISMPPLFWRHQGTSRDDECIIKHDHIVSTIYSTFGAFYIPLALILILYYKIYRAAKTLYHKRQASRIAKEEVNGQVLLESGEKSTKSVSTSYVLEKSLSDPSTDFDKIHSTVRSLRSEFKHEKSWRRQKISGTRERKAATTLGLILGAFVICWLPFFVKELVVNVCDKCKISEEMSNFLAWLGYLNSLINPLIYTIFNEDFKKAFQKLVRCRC
In short: (§1)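 Ki (nM) from radioligand binding on cell lines each expressing one human serotonin receptor subtype. Values are means of at least three determinations with SEM. ND: Ki not determined, when a 10⁻⁷ M test ligand gave <50% displacement of radioligand.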

[2] = target: 5-hydroxytryptamine receptor 1B (Homo sapiens, UniProt P28222); assay: In vitro binding affinity by radioligand binding assay using cell line expressing human 5-hydroxytryptamine 1B receptor
In short: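 Ki (nM) from radioligand binding on cell lines each expressing one human serotonin receptor subtype. Values are means of at least three determinations with SEM.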

[3] = target: 5-hydroxytryptamine receptor 1D (Homo sapiens, UniProt P28221); assay: In vitro binding affinity by radioligand binding assay using cell line expressing human 5-hydroxytryptamine 1D receptor; in short: as §1
[4] = target: T2, 5-hydroxytryptamine receptor 1A (Homo sapiens, UniProt P08908); assay: In vitro binding affinity by radioligand binding assay using cell line expressing human 5-hydroxytryptamine 1A receptor; in short: as §1
T2 sequence (P08908 whole entry): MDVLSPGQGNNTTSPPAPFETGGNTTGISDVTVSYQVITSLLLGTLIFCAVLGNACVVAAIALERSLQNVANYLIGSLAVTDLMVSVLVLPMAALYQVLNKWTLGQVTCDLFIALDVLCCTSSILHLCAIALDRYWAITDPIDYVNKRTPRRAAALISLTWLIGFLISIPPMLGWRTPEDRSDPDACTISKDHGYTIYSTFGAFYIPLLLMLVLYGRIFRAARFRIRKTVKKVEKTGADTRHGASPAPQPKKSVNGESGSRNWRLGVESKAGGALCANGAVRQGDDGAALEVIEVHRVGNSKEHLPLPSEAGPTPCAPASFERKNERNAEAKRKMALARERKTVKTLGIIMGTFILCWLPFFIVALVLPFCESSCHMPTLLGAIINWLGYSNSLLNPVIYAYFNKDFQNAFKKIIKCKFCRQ

[5] = species on record: Oryctolagus cuniculus; assay: In vitro contractile response in rabbit saphenous vein; format: functional
In short: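 Rabbit saphenous vein rings. Maximal contraction is expressed as % of the contraction induced by KCl (67 mM), with the concentration giving the maximal response recorded. Means (SEM) of three to seven determinations.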

[6] = target: T1, 5-hydroxytryptamine receptor 1F; assay: In vitro effective concentration for stimulation of [35S]GTP-gamma-S, binding in mouse LM(tk-)cells expressing the human 5-hydroxytryptamine 1F receptor; format: functional
[7] = target: T3, 5-hydroxytryptamine receptor 1F (Homo sapiens) (UniProt P30939); assay: Maximum stimulation of [35S]GTP-gamma-S, binding expressed relative to the maximal effect of 5-hydroxytryptamine […]; format: functional
T3 sequence (whole entry): T1 sequence (P30939 whole entry)

[8] = test system: Cavia porcellus; assay: In vivo efficacy in neurogenic plasma protein extravasation screen using guinea pig neurogenic PPE assay (1 ng/kg, po) at 24 hr postdose; format: functional
In short: (§2)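 Guinea pig neurogenic dural PPE screen. Single oral dose of 1 ng/kg, then unilateral trigeminal ganglion stimulation with Evan's blue-labelled plasma protein leakage. Read-out is the fluorescence ratio of stimulated to unstimulated dura at 1 h or 24 h postdose. A ratio near 1 means full efficacy; near 1.8 means ineffective.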

[9] = test system: Cavia porcellus; assay: In vivo efficacy in neurogenic plasma protein extravasation screen using guinea pig neurogenic PPE assay (1 ng/kg, po) at 1 hr postdose; format: functional; in short: as §2

Chain of 5-hydroxytryptamine receptor 1B (P28222 whole entry): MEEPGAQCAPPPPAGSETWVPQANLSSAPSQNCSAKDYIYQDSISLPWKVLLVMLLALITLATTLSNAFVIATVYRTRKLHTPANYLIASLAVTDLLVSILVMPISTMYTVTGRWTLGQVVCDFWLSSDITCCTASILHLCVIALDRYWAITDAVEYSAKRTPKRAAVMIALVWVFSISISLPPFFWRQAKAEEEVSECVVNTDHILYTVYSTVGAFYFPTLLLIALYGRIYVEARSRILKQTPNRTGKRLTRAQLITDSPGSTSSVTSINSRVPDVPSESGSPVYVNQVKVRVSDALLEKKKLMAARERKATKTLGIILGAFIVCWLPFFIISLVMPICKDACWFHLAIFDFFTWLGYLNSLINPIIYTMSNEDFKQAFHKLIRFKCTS
Chain of 5-hydroxytryptamine receptor 1D (P28221 whole entry): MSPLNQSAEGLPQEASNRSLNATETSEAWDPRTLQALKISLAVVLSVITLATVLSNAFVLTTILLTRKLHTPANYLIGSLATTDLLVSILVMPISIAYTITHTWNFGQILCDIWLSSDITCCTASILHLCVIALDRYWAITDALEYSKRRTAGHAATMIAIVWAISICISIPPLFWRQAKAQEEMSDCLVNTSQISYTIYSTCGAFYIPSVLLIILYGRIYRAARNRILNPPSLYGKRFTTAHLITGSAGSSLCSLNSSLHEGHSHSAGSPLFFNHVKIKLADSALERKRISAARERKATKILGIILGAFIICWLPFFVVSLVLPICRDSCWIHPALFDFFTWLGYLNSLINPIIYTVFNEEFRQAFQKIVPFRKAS

SMILES | Ki [1] [µM] | Ki [2] [µM] | Ki [3] [µM] | Ki [4] [µM] | Response [5] [%] | EC50 [6] [µM] | Emax [7] [%] | Efficacy [8] | Efficacy [9]
CCCCN1CCC(c2c[nH]c3ccc(NC(=O)c4ccc(F)cc4)nc23)CC1 | 0.014 |  |  |  |  |  |  |  | 
CN1CCC(c2c[nH]c3ccc(NC(=O)Nc4ccc(F)cc4)nc23)CC1 | 0.011 | 0.0032 | 0.0038 |  |  |  |  |  | 
CN1CCC(c2c[nH]c3ccc(OS(C)(=O)=O)nc23)CC1 | 0.0047 | 0.025 | 0.008 |  |  |  |  |  | 
CN1CCC(c2c[nH]c3ccc(NC(=O)C4CCCCC4)nc23)CC1 | 0.02 |  |  | 0.66 |  |  |  |  | 
CCCC(=O)Nc1ccc2[nH]cc(C3CCN(C)CC3)c2n1 | 0.0069 |  |  |  | 12.4 | 0.013 | 94 |  | 
O=C(Nc1ccc2[nH]cc(C3CCNCC3)c2n1)c1ccc(F)cc1 | 0.0095 |  |  |  |  |  |  |  | 
CCN1CC=C(c2c[nH]c3ccc(NC(C)=O)nc23)CC1 | 0.021 |  |  |  |  |  |  |  | 
CN1CCC(c2c[nH]c3ccc(NC(=O)c4ccccn4)nc23)CC1 | 0.0063 | 1 | 0.82 | 0.041 |  | 0.025 | 63 |  | 
CN1CCC(c2c[nH]c3ccc(NC(=O)c4ccc(F)cc4)cc23)CC1 | 0.0021 |  | 0.43 | 0.022 |  |  |  |  | 
Cc1ccccc1C(=O)Nc1ccc2[nH]cc(C3CCN(C)CC3)c2n1 | 0.012 | 0.15 | 0.44 | 0.106 |  |  |  |  | 
CCC(=O)Nc1ccc2[nH]cc(C3CCNCC3)c2n1 | 0.035 |  |  |  |  |  |  |  | 
CCN1CCC(c2c[nH]c3ccc(NC(=O)c4ccc(F)cc4)nc23)CC1 | 0.17 |  |  |  |  |  |  |  | 
CCCCC(=O)Nc1ccc2[nH]cc(C3CCN(C)CC3)c2n1 | 0.014 |  |  |  |  |  |  |  | 
Cc1cccc(C(=O)Nc2ccc3[nH]cc(C4CCN(C)CC4)c3n2)c1 | 0.0058 | 1.2 | 0.49 | 0.1 |  |  |  |  | 
CN1CCC(c2c[nH]c3cnc(NC(=O)c4ccc(F)cc4)cc23)CC1 | 0.013 | 0.08 | 0.053 | 0.017 |  |  |  |  | 
CN1CCC(c2c[nH]c3ccc(OS(=O)(=O)c4ccc(F)cc4)nc23)CC1 | 0.0075 |  | 0.03 |  |  |  |  |  | 
CN1CCC(c2c[nH]c3ccc(NC(=O)c4cccc([N+](=O)[O-])c4)nc23)CC1 | 0.042 | 0.39 | 0.33 | 0.13 |  |  |  |  | 
CCNC(=O)Nc1ccc2[nH]cc(C3CCN(C)CC3)c2n1 | 0.0038 |  | 0.04 |  |  |  |  |  | 
CN1CCC(c2c[nH]c3cnc(NC(=O)c4ccc(F)cc4)nc23)CC1 | 0.067 | 6 | 1.9 | 0.2 |  |  |  |  | 
CN1CCC(c2c[nH]c3ccc(NC(=O)c4ccco4)nc23)CC1 | 0.013 | 1.1 | 0.93 | 0.56 |  | 0.011 | 82 |  | 
CN1CCC(c2c[nH]c3ccc(NC(=O)c4ccccc4F)nc23)CC1 | 0.019 |  |  | 0.042 |  |  |  |  | 
CN1CCC(c2c[nH]c3ccc(N)nc23)CC1 | 0.1 | 0.8 | 0.42 |  |  |  |  |  | 
CN1CCC(c2c[nH]c3ccc(NC(=O)c4ccoc4)nc23)CC1 | 0.0046 | 0.93 | 1.1 | 0.84 |  | 0.011 | 88 |  | 
CN1CCC(c2c[nH]c3ccc(NC(=O)C(C)(C)C)nc23)CC1 | 0.062 |  |  |  |  |  |  |  | 
CN1CCC(c2c[nH]c3ccc(NC(=O)c4cccs4)nc23)CC1 | 0.0071 | 0.39 | 0.65 | 0.35 |  | 0.015 | 61 |  | 
CN1CCC(c2c[nH]c3ccc(NC(=O)c4ccsc4)nc23)CC1 | 0.0074 | 1 | 0.81 | 0.4 | 0 | 0.0094 | 84 | 1.6 | 1
O=C(Nc1ccc2[nH]cc(C3CCN(CCc4ccccc4)CC3)c2n1)c1ccc(F)cc1 | 0.075 |  |  |  |  |  |  |  | 

SMILES | Ki [1] [µM] | Ki [2] [µM] | Ki [3] [µM] | Ki [4] [µM] | Response [5] [%] | EC50 [6] [µM] | Emax [7] [%] | Efficacy [8] | Efficacy [9]
CN1CCC(c2c[nH]c3ccc(NC(=O)c4ccncc4)nc23)CC1 | 0.0084 | 0.33 | 0.42 | 0.04 |  | 0.011 | 97 |  | 
Cc1ccc(C(=O)Nc2ccc3[nH]cc(C4CCN(C)CC4)c3n2)cc1 | 0.012 |  |  | 0.03 |  |  |  |  | 
CN1CCC(c2c[nH]c3ccc(NC(=O)c4cccc(F)c4)nc23)CC1 | 0.011 | 1.6 | 0.69 | 0.135 |  |  |  |  | 
CC(=O)Nc1ncc2[nH]cc(C3CCN(C)CC3)c2n1 | 0.22 | 2.9 | 0.47 | 0.78 |  |  |  |  | 
CN1CCC(c2c[nH]c3ccc(NC(=O)c4ccc([N+](=O)[O-])cc4)nc23)CC1 | 0.0077 | 0.27 | 0.34 | 0.038 |  |  |  |  | 
CC(=O)Nc1ccc2[nH]cc(C3CCN(C)CC3)c2c1 | 0.0097 | 0.39 | 0.15 | 0.068 |  |  |  |  | 
CCCN1CCC(c2c[nH]c3ccc(NC(=O)c4ccc(F)cc4)nc23)CC1 | 0.018 |  |  |  |  |  |  |  | 
COc1ccccc1C(=O)Nc1ccc2[nH]cc(C3CCN(C)CC3)c2n1 | 0.02 | 0.75 |  | 0.02 |  |  |  |  | 
CN1CCC(c2c[nH]c3ccc(NC(=O)c4cccc(C#N)c4)nc23)CC1 | 0.011 | 0.59 |  | 0.1 |  |  |  |  | 
CN1CCC(c2c[nH]c3ccc(NS(C)(=O)=O)nc23)CC1 | 0.019 | 0.61 | 0.38 |  |  |  |  |  | 
CN1CCC(c2c[nH]c3ccc(NC(=O)C4CCC4)nc23)CC1 | 0.0087 | 0.38 | 0.9 | 2 | 17 | 0.021 | 81 |  | 
CN1CCC(c2c[nH]c3ccc(O)nc23)CC1 | 0.1 |  |  |  |  |  |  |  | 
CNC(=O)Nc1ccc2[nH]cc(C3CCN(C)CC3)c2n1 | 0.0025 | 0.014 | 0.0085 |  |  |  |  |  | 
CN1CCC(c2c[nH]c3ccc(NC(=O)c4ccccc4[N+](=O)[O-])nc23)CC1 | 0.019 |  | 0.17 | 0.064 |  |  |  |  | 
CC(=O)Nc1cc2c(C3CCN(C)CC3)c[nH]c2cn1 | 0.21 |  | 0.039 | 0.002 |  |  |  |  | 
CCCCCCCC(=O)Nc1ccc2[nH]cc(C3CCN(C)CC3)c2n1 | 0.02 | 0.032 | 0.11 |  |  |  |  |  | 
CC(=O)Nc1ccc2[nH]cc(C3CCNCC3)c2n1 | 0.045 |  |  |  |  |  |  |  | 
COc1ccc2[nH]cc(C3CCN(C)CC3)c2n1 | 0.023 | 0.11 | 0.023 |  |  |  |  |  | 
CCN1CC=C(c2c[nH]c3ccc(NC(=O)c4ccc(F)cc4)nc23)CC1 | 0.025 |  |  |  |  |  |  |  | 
CN1CCC(c2c[nH]c3ccc(NC(=O)C4CCCC4)nc23)CC1 | 0.011 | 0.64 | 0.74 | 2 |  |  |  |  | 
CCCCCC(=O)Nc1ccc2[nH]cc(C3CCN(C)CC3)c2n1 | 0.013 |  |  |  |  |  |  |  | 
CN1CCC(c2c[nH]c3ccc(NC(=O)c4ccccc4)nc23)CC1 | 0.0073 | 0.82 | 1 | 0.072 | 0 |  |  | 1.6 | 1.1
CN1CCC(c2c[nH]c3ccc(NC(=O)C4CC4)nc23)CC1 | 0.0098 | 1.7 | 1.8 | 1.4 | 2.3 | 0.034 | 77 |  | 1.4
CC(C)N1CCC(c2c[nH]c3ccc(NC(=O)c4ccc(F)cc4)nc23)CC1 | 0.03 |  |  |  |  |  |  |  | 
CN1CCC(c2c[nH]c3ccc(NC(=O)c4ccc(Cl)cc4Cl)nc23)CC1 | 0.0041 |  | 0.083 | 0.0051 |  |  |  |  | 
COc1cccc(C(=O)Nc2ccc3[nH]cc(C4CCN(C)CC4)c3n2)c1 | 0.016 |  |  | 0.098 |  |  |  |  | 
CN1CCC(c2c[nH]c3ccc(NS(=O)(=O)c4ccc(F)cc4)nc23)CC1 | 0.027 |  |  |  |  |  |  |  | 
